Reference: ChEMBL document CHEMBL1130136, “Novel biological response modifiers: phthalimides with tumor necrosis factor-alpha production-regulating activity” (J Med Chem, 1997)
Values after ≈ are worked out from the molar mass of the structure shown.

Legend:
[1] = tested on: HL-60; assay: Tumor necrosis factor-alpha production in human leukemia cell line (HL-60) stimulated with 10 nM 12-O-tetradecanoylphorbol 13-acetate (TPA) at 30 uMolar.; assay type: functional
Summary of the method: (§1)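 HL-60 cells at 5 × 10⁵/mL in RPMI1640 + 10% FBS were co-treated with 30 μM test compound and either 10 nM TPA or 50 nM OA for 16 h at 37 °C. Culture-medium TNF-α was measured by ELISA and expressed as % of inducer-alone control. Cell counts were taken at harvest. Assays were run in duplicate or triplicate (mean taken), at least three times.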

[2] = tested on: WI-38; assay: The cytotoxicity of the compounds assessed using human embryonic lung fibroblast WI-38 cells at (53 micro M); assay type: functional, cell-based
Summary of the method: (§2)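 WI-38 human embryonic lung fibroblasts (5 × 10³ cells/well) in RPMI1640 + 10% FCS were exposed to graded concentrations of compound for 48 h at 37 °C. Viability was read by WST-1 with 1-methoxy PMS (2 h, 37 °C; absorbance at 450 nm). IC50 was reported in μg/mL, with the μM equivalent in parentheses.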

[3] = tested on: HL-60; assay: Tumor necrosis factor-alpha production in human leukemia cell line (HL-60) stimulated with 50 nM okadaic acid (OA), at 30 uMolar.; assay type: functional; summary of the method: as §1
[4] = tested on: WI-38; assay: The cytotoxicity of the compounds assessed using human embryonic lung fibroblast WI-38 cells at (264 micro M); assay type: functional, cell-based; summary of the method: as §2
[5] = tested on: HL-60; assay: Amount of tumor necrosis factor-alpha produced by human leukemia cell line (HL-60) stimulated with 50 nM okadaic acid (OA), at 0.3 uM, measured by ELISA.; assay type: functional
Summary of the method: (§3)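 HL-60 cells (2.5 × 10⁵ in 0.5 mL, i.e. 5 × 10⁵/mL), growing exponentially in RPMI1640 + 10% FBS, were exposed to 10 nM TPA or 50 nM OA together with 0.3 μM test compound for 16 h at 37 °C. Secreted TNF-α was quantified by ELISA and expressed as % of inducer-alone production. Each run was done in duplicate or triplicate (mean taken) and repeated at least three times.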

[6] = tested on: HL-60; assay: Amount of tumor necrosis factor-alpha produced in human leukemia cell line (HL-60) stimulated with 10 nM12-O-tetradecanoylphorbol 13-acetate (TPA) at 0.3 micro M, measured by ELISA.; assay type: functional; summary of the method: as §3
[7] = tested on: WI-38; assay: The cytotoxicity of the compounds assessed using human embryonic lung fibroblast WI-38 cells at (2.3 micro M); assay type: functional, cell-based; summary of the method: as §2
[8] = tested on: HL-60; assay: Amount of tumor necrosis factor-alpha produced by human leukemia cell line (HL-60) stimulated with 10 nM12-O-tetradecanoylphorbol 13-acetate (TPA) at 0.3 uM, measured by ELISA.; assay type: functional; summary of the method: as §3
[9] = tested on: HL-60; assay: Inhibition of 50 nM okadaic acid induced tumor necrosis factor-alpha production in human leukemia cell line (HL-60) by 0.3 uM.; assay type: functional; summary of the method: as §3
[10] = tested on: WI-38; assay: The cytotoxicity of the compounds assessed using human embryonic lung fibroblast WI-38 cells at (8 micro M); assay type: functional, cell-based; summary of the method: as §2
[11] = tested on: HL-60; assay: Amount of tumor necrosis factor-alpha produced by human leukemia cell line (HL-60) stimulated with 10 nM12-O-tetradecanoylphorbol 13-acetate (TPA) at 0.3 uM, measured by ELISA; assay type: functional; summary of the method: as §3
[12] = tested on: WI-38; assay: In vitro cytotoxicity against human embryonic lung fibroblast WI-38 cells.; assay type: functional, cell-based; summary of the method: as §2
[13] = tested on: WI-38; assay: The cytotoxicity of the compounds assessed using human embryonic lung fibroblast WI-38 cells at (99 micro M); assay type: functional, cell-based; summary of the method: as §2
[14] = tested on: WI-38; assay: The cytotoxicity assessed using human embryonic lung fibroblast WI-38 cells.; assay type: functional, cell-based; summary of the method: as §2
[15] = tested on: WI-38; assay: The cytotoxicity of the compounds assessed using human embryonic lung fibroblast WI-38 cells at (95 micro M); assay type: functional, cell-based; summary of the method: as §2
[16] = tested on: WI-38; assay: The cytotoxicity of the compounds assessed using human embryonic lung fibroblast WI-38 cells at (20 micro M); assay type: functional, cell-based; summary of the method: as §2
[17] = tested on: WI-38; assay: The cytotoxicity of the compounds assessed using human embryonic lung fibroblast WI-38 cells at (148 micro M); assay type: functional, cell-based; summary of the method: as §2
[18] = tested on: WI-38; assay: The cytotoxicity of the compounds assessed using human embryonic lung fibroblast WI-38 cells at (25 micro M); assay type: functional, cell-based; summary of the method: as §2
[19] = tested on: WI-38; assay: The cytotoxicity of the compounds assessed using human embryonic lung fibroblast WI-38 cells at (39 micro M); assay type: functional, cell-based; summary of the method: as §2
[20] = tested on: WI-38; assay: The cytotoxicity of the compounds assessed using human embryonic lung fibroblast WI-38 cells at (136 micro M); assay type: functional, cell-based; summary of the method: as §2
[21] = tested on: WI-38; assay: The cytotoxicity of the compounds assessed using human embryonic lung fibroblast WI-38 cells at (40 micro M); assay type: functional, cell-based; summary of the method: as §2
[22] = tested on: WI-38; assay: The cytotoxicity of the compounds assessed using human embryonic lung fibroblast WI-38 cells at (121 micro M); assay type: functional, cell-based; summary of the method: as §2
[23] = tested on: WI-38; assay: The cytotoxicity of the compounds assessed using human embryonic lung fibroblast WI-38 cells at (97 micro M); assay type: functional, cell-based; summary of the method: as §2
[24] = tested on: WI-38; assay: The cytotoxicity of the compounds assessed using human embryonic lung fibroblast WI-38 cells at (87 micro M); assay type: functional, cell-based; summary of the method: as §2
[25] = tested on: WI-38; assay: The cytotoxicity of the compounds assessed using human embryonic lung fibroblast WI-38 cells at (83 micro M); assay type: functional, cell-based; summary of the method: as §2
[26] = tested on: WI-38; assay: The cytotoxicity of the compounds assessed using human embryonic lung fibroblast WI-38 cells at (2.6 micro M).; assay type: functional, cell-based; summary of the method: as §2

Compound	Amount of TNF-alpha [1] [%]	Amount of TNF-alpha [3] [%]	Amount of TNF-alpha [9] [%]	Amount of TNF-alpha [11] [%]	other results
CC(C)c1cccc(C(C)C)c1N1C(=O)c2ccc(N)cc2C1=O	242	28			IC50 [2]: 17.4 µg/mL (≈ 54 µM)
CC(C)c1cccc(C(C)C)c1N1C(=O)c2cccc([N+](=O)[O-])c2C1=O	792	54			IC50 [4]: 93.1 µg/mL (≈ 264 µM)
CC(C)c1cccc(C(C)C)c1N1C(=O)c2c(F)c(F)c(F)c(F)c2C1=O					Amount of TNF-alpha [5]: 0%; Amount of TNF-alpha [6]: 375%; IC50 [7]: 0.9 µg/mL (≈ 2.37 µM)
CC(=O)Nc1ccc([C@H](C)N2C(=O)c3c(F)c(F)c(F)c(F)c3C2=O)cc1			80		Amount of TNF-alpha [8]: 268%
C[C@@H](c1cccc2ccccc12)N1C(=O)c2c(F)c(F)c(F)c(F)c2C1=O			101	101	IC50 [10]: 2.8 µg/mL (≈ 7.5 µM)
C[C@H](c1ccc(N)cc1)N1C(=O)c2c(F)c(F)c(F)c(F)c2C1=O			27	241	
C[C@H](C1CCCCC1)N1C(=O)c2c(F)c(F)c(F)c(F)c2C1=O			10	98	IC50 [12]: > 100 µg/mL
CC[C@H](c1ccccc1)N1C(=O)c2c(F)c(F)c(F)c(F)c2C1=O			67	111	
CCc1cccc(C)c1N1C(=O)c2ccccc2C1=O	188	82			IC50 [13]: 26.2 µg/mL (≈ 98.8 µM)
O=C1CCC(N2C(=O)c3ccccc3C2=O)C(=O)N1 (configuration not stated) [THALIDOMIDE]	135	58			IC50 [14]: > 100 µg/mL
CC(C)c1cccc(C(C)C)c1N1C(=O)c2ccccc2C1=S	1252	0			IC50 [15]: 30.8 µg/mL (≈ 95.2 µM)
CCc1cccc(C(C)C)c1N1C(=O)c2ccccc2C1=O	255	26			IC50 [16]: 6 µg/mL (≈ 20.5 µM)
CC(C)c1cccc(C(C)C)c1N1Cc2ccccc2C1=O	214	40			IC50 [17]: 43.1 µg/mL (≈ 147 µM)
CC(C)c1cccc(C(C)C)c1N1C(=O)c2cccc(N)c2C1=O	248	21			IC50 [18]: 8.1 µg/mL (≈ 25.1 µM)
CC[C@@H](c1ccccc1)N1C(=O)c2c(F)c(F)c(F)c(F)c2C1=O			87	235	
CC(C)c1cccc(C(C)C)c1N1C(=O)c2ccc(O)cc2C1=O	153	7			IC50 [19]: 12.7 µg/mL (≈ 39.3 µM)
CCc1cccc(CC)c1N1C(=O)c2ccccc2C1=O	453	53			IC50 [20]: 38 µg/mL (≈ 136 µM)
C[C@H](c1ccccc1)N1C(=O)c2c(F)c(F)c(F)c(F)c2C1=O			2	97	IC50 [21]: 12.8 µg/mL (≈ 39.6 µM)
CC(C)c1cccc(C(C)C)c1N1C(=O)c2ccc([N+](=O)[O-])cc2C1=O	683	54			IC50 [22]: 42.7 µg/mL (≈ 121 µM)
C[C@@H](C1CCCCC1)N1C(=O)c2c(F)c(F)c(F)c(F)c2C1=O			65	124	IC50 [12]: > 100 µg/mL
Cc1cccc(C(C)C)c1N1C(=O)c2ccccc2C1=O	234	33			IC50 [23]: 28.1 µg/mL (≈ 101 µM)
C[C@H](c1ccc([N+](=O)[O-])cc1)N1C(=O)c2c(F)c(F)c(F)c(F)c2C1=O			27	239	
O=C1c2c(F)c(F)c(F)c(F)c2C(=O)N1[C@@H]1CCc2ccccc21			43	233	IC50 [24]: 30.3 µg/mL (≈ 90.4 µM)
CC(=O)Nc1ccc([C@@H](C)N2C(=O)c3c(F)c(F)c(F)c(F)c3C2=O)cc1			55	220	
C[C@@H](c1ccc(N)cc1)N1C(=O)c2c(F)c(F)c(F)c(F)c2C1=O			38	262	
C[C@@H](c1ccccc1)N1C(=O)c2c(F)c(F)c(F)c(F)c2C1=O			70	143	IC50 [25]: 26.8 µg/mL (≈ 82.9 µM)
C[C@H](c1cccc2ccccc12)N1C(=O)c2c(F)c(F)c(F)c(F)c2C1=O			2	100	IC50 [10]: 2.8 µg/mL (≈ 7.5 µM)
C[C@@H](c1ccc([N+](=O)[O-])cc1)N1C(=O)c2c(F)c(F)c(F)c(F)c2C1=O			32	268	
O=C1c2c(F)c(F)c(F)c(F)c2C(=O)N1C1Cc2ccccc2C1			43	104	IC50 [26]: 0.9 µg/mL (≈ 2.68 µM)
O=C1c2c(F)c(F)c(F)c(F)c2C(=O)N1[C@H]1CCc2ccccc21			98	392	IC50 [12]: > 100 µg/mL
